Reference: ChEMBL document CHEMBL1143844, “Biochemical studies on the mechanism of human immunodeficiency virus type 1 reverse transcriptase resistance to 1-(beta-D-dioxolane)thymine triphosphate” (Antimicrob Agents Chemother, 2007)
pIC50: −log10 of the molar value.

Key:
[1] = Inhibition of HIV1 reverse transcriptase 75I/77L/116Y/151M mutant in presence of 5 mM ATP by heteropolymeric DNA polymerase assay; design: species or system Human immunodeficiency virus 1
Procedure, shortened: (§1)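 Heteropolymeric DNA polymerase assay with ATP added at 5 mM. Purified HIV-1 RT at 30–100 pM acts on a plate-bound DNA primer with a 5′-A12-(GTCA)5-3′ template. dATP, dGTP, dCTP and BrdUTP at 1.0 μM each. Incubation 180 min at 33°C. BrdUMP incorporation read via anti-BrdU-AP at 405 nm after NaOH dehybridization. IC50 from seven inhibitor concentrations, at least two experiments in duplicate.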

[2] = Inhibition of HIV1 reverse transcriptase 75I/77L/116Y/151M mutant by heteropolymeric DNA polymerase assay; design: species or system Human immunodeficiency virus 1
Procedure, shortened: (§2)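 Purified p66/p51 HIV-1 RT, or p66 homodimer for 65R, at 30–100 pM (about 1.5–4.5 mU/well). Plate-bound 18-mer DNA primer on a 50-base 5′-A12-(GTCA)5-3′ DNA template. dATP, dGTP, dCTP and BrdUTP at 1.0 μM each, no ATP. Buffer: HEPES 50 mM pH 7.3, 10 mM MgCl2. Incubation 180 min at 33°C, NaOH dehybridization, anti-BrdU-AP tracer, A405. IC50 from seven inhibitor concentrations, at least two experiments in duplicate.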

[3] = target: T1, Human immunodeficiency virus type 1 reverse transcriptase (Human immunodeficiency virus 1, UniProt Q72547); experiment: Inhibition of HIV1 LAI reverse transcriptase wild type in presence of 5 mM ATP by heteropolymeric DNA polymerase assay
Procedure, shortened: (§3)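 Heteropolymeric DNA assay with 5 mM ATP added: immobilized 18-mer primer, 5′-A12-(GTCA)5 50-mer template, dATP/dGTP/dCTP/BrdUTP at 1.0 μM each, HEPES 50 mM pH 7.3, MgCl2 10 mM. RT 30–100 pM, incubated at 33°C for 180 min. NaOH strand separation, then anti-BrdU-AP detection at 405 nm. IC50 fitted from seven inhibitor concentrations; two to four runs in duplicate.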

[4] = Inhibition of HIV1 reverse transcriptase 41L/67N/70R/184V/210W/215Y mutant in presence of 5 mM ATP by heteropolymeric DNA polymerase assay; design: species or system Human immunodeficiency virus 1; procedure, shortened: as §1
[5] = target: T1, Human immunodeficiency virus type 1 reverse transcriptase; experiment: Inhibition of HIV1 pNL4-3 reverse transcriptase wild type pNL4-3 in presence of 5 mM ATP by heteropolymeric DNA polymerase assay; procedure, shortened: as §3
[6] = Inhibition of HIV1 reverse transcriptase 41L/67N/70R/210W/215Y mutant in presence of 20 uM dNTP by heteropolymeric DNA polymerase assay; design: species or system Human immunodeficiency virus 1
Procedure, shortened: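 DNA polymerase assay with 5 mM ATP and purified HIV-1 RT (HXB2 background) on a plate-bound primer with a 5′-A12-(GTCA)5-3′ template. Each dNTP (dATP, dGTP, dCTP, BrdUTP) is set at either 1 μM or 20 μM. Incubation 180 min at 33°C, anti-BrdU-AP readout at 405 nm. IC50 from at least two experiments in duplicate. Fold change is relative to wild-type RT at the same dNTP level.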

[7] = target: T1, Human immunodeficiency virus type 1 reverse transcriptase; experiment: Inhibition of HIV1 LAI reverse transcriptase wild type LAI by heteropolymeric DNA polymerase assay
Procedure, shortened: (§4)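 Heteropolymeric assay without ATP: plate-bound 18-mer DNA primer (~110 nM) with 50-mer 5′-A12-(GTCA)5 template (190 nM). dATP, dGTP, dCTP and BrdUTP at 1.0 μM each, in HEPES 50 mM pH 7.3, MgCl2 10 mM. RT 30–100 pM, 33°C for 180 min, then NaOH dehybridization and anti-BrdU-AP tracer read at 405 nm. IC50 from seven triphosphate concentrations; two to four runs in duplicate.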

[8] = Inhibition of HIV1 reverse transcriptase 41L/69S-SG/184V/210W/215Y mutant by heteropolymeric DNA polymerase assay; design: species or system Human immunodeficiency virus 1; procedure, shortened: as §2
[9] = Inhibition of HIV1 reverse transcriptase 75I/77L/116Y/151M/184V mutant in presence of 5 mM ATP by heteropolymeric DNA polymerase assay; design: species or system Human immunodeficiency virus 1; procedure, shortened: as §1
[10] = Inhibition of HIV1 reverse transcriptase 184V mutant in presence of 5 mM ATP by heteropolymeric DNA polymerase assay; design: species or system Human immunodeficiency virus 1; procedure, shortened: as §1
[11] = Inhibition of HIV1 reverse transcriptase 41L/69S-SG/210W/215Y mutant in presence of 5'-A12-(GTCA)5-3' by heteropolymeric DNA polymerase assay
[12] = Inhibition of HIV1 pNL4-3 reverse transcriptase 115F mutant in presence of 5 mM ATP by heteropolymeric DNA polymerase assay; design: species or system Human immunodeficiency virus 1; procedure, shortened: as §1
[13] = Inhibition of HIV1 reverse transcriptase wild type HXB2(a) in presence of 5 mM ATP by heteropolymeric DNA polymerase assay; design: species or system Human immunodeficiency virus 1; procedure, shortened: as §3
[14] = Inhibition of HIV1 reverse transcriptase wild type HXB2(b) in presence of 5 mM ATP by heteropolymeric DNA polymerase assay; design: species or system Human immunodeficiency virus 1; procedure, shortened: as §3
[15] = Inhibition of HIV1 reverse transcriptase wild type HXB2(a) in presence of 1 uM dNTP by heteropolymeric DNA polymerase assay; design: species or system Human immunodeficiency virus 1
Procedure, shortened: (§5)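 Heteropolymeric DNA assay containing 5 mM ATP on the 5′-A12-(GTCA)5 template, with each dNTP (BrdUTP in place of TTP) at 1 μM or, in the modified version, 20 μM. HEPES 50 mM pH 7.3, MgCl2 10 mM, 33°C for 180 min, then NaOH step and anti-BrdU-AP readout at 405 nm. Mean IC50 from at least two runs in duplicate.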

[16] = Inhibition of HIV1 reverse transcriptase 41L/69S-SG/210W/215Y mutant in presence of 5 mM ATP by heteropolymeric DNA polymerase assay; design: species or system Human immunodeficiency virus 1; procedure, shortened: as §1
[17] = Inhibition of HIV1 reverse transcriptase 184V mutant by heteropolymeric DNA polymerase assay; design: species or system Human immunodeficiency virus 1; procedure, shortened: as §2
[18] = Inhibition of HIV1 LAI reverse transcriptase 65R mutant in presence of 5 mM ATP by heteropolymeric DNA polymerase assay; design: species or system Human immunodeficiency virus 1; procedure, shortened: as §1
[19] = Inhibition of HIV1 reverse transcriptase 41L/69S-SG/210W/215Y mutant by heteropolymeric DNA polymerase assay; design: species or system Human immunodeficiency virus 1; procedure, shortened: as §2
[20] = Inhibition of HIV1 reverse transcriptase 75I/77L/116Y/151M/184V mutant by heteropolymeric DNA polymerase assay; design: species or system Human immunodeficiency virus 1; procedure, shortened: as §2
[21] = Inhibition of HIV1 HXB2 reverse transcriptase 41L/67N/70R/215Y/219Q mutant in presence of 5 mM ATP by heteropolymeric DNA polymerase assay
[22] = Inhibition of HIV1 reverse transcriptase wild type HXB2(a) in presence of 5'-A12-(GTCA)5-3' by heteropolymeric DNA polymerase assay; design: species or system Human immunodeficiency virus 1; procedure, shortened: as §5
[23] = Inhibition of HIV1 pNL4-3 reverse transcriptase 115F mutant by heteropolymeric DNA polymerase assay; design: species or system Human immunodeficiency virus 1; procedure, shortened: as §2
[24] = target: T1, Human immunodeficiency virus type 1 reverse transcriptase; experiment: Inhibition of HIV1 pNL4-3 reverse transcriptase wild type pNL4-3 by heteropolymeric DNA polymerase assay; procedure, shortened: as §4

Structure (SMILES)	pIC50 [1]	pIC50 [2]	pIC50 [3]	pIC50 [4]	pIC50 [5]	pIC50 [6]	pIC50 [7]	pIC50 [9]	pIC50 [10]	pIC50 [11]	pIC50 [12]	pIC50 [13]	pIC50 [14]	pIC50 [15]	pIC50 [16]	pIC50 [17]	pIC50 [18]	pIC50 [19]	pIC50 [20]	pIC50 [21]	other results
Cc1cn([C@H]2C[C@H](N=[N+]=[N-])[C@@H](COP(=O)(O)OP(=O)(O)OP(=O)(O)O)O2)c(=O)[nH]c1=O [ZIDOVUDINE TRIPHOSPHATE]	5.05	5.29	6.52	6.05	6.38	4.80	7.10	4.66	6.28	5.36	6.26	6.34	6.32	6.34	5.36	6.60	6.21	6.80	4.97	5.60	pIC50 [8]: 6.68; pIC50 [22]: 6.34; pIC50 [23]: 6.89; pIC50 [24]: 6.89
Cc1cn([C@H]2CO[C@@H](COP(=O)(O)OP(=O)(O)OP(=O)(O)O)O2)c(=O)[nH]c1=O	5.21	5.68	6.72	6.15	6.52	5.62	6.96	4.82	6.30	5.80	6.70	6.42	6.42	6.42	5.80	6.74	6.12	6.96	5.15	6.08	pIC50 [8]: 6.66; pIC50 [22]: 6.42; pIC50 [23]: 7.10; pIC50 [24]: 7.00
C[C@H](Cn1cnc2c(N)ncnc21)OCP(=O)(O)OP(=O)(O)OP(=O)(O)O	4.96	5.10	5.89	5.23	5.40	4.31	6.26	5.34	5.64	4.62	5.43	5.48	5.49	5.48	4.62	5.66	4.68	5.43	5.54	4.98	pIC50 [22]: 5.48; pIC50 [23]: 5.96; pIC50 [24]: 5.92
